The values below come from PMC7164687 (Antiviral research, 2020).

Each structure is given as a SMILES string. Counter-ions that a name gives are not always drawn. Some results are limits rather than exact numbers.

Series [1] is described as follows: Cytotoxicity assay in PXB cells. As to conditions: human. It counts as cell-based.
The subject of series [2] is HIV-1LAI. The series can be described thus: microbe, parasite or virus in culture. It counts as cell-based. As to conditions: Human immunodeficiency virus 1, MT2, 168 h, read-out: IC50 against HIV-1LAI.
In series [3] the test system is HBVETV^R. Kind of series: HBVETV^R viremia in infected human-liver-chimeric mice. The series is classed as in vivo. As to conditions: for reduction of HBVETV^R viremia, day 14: 14 days, average reduction by day 14; for block of HBVETV^R viremia: once-daily peroral 1 mg/kg/day over 14 days, abstract. In a few lines: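 uPA/SCID mice with livers repopulated by human hepatocytes, infected with recombinant ETV-resistant HBV clone (L180M/S202G/M204V). Dosing began 7–14 weeks after inoculation: test compound, ETV or saline given intragastrically at 1 mg/kg once daily for 14 days, n=2–4 per group. Serum HBV-DNA (S gene) measured by real-time PCR. Change from day 0 compared by repeated-measures ANOVA, two-tailed, uncorrected.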

Series [4] deals with HBVWT^Ce. The series can be described thus: HBVWT^Ce viremia in infected human-liver-chimeric mice. It counts as in vivo. As to conditions: for reduction of HBVWT^Ce DNA (viremia), day 14: 14 days, average reduction by day 14.
Series [5] is classed as in vivo, human-liver-chimeric mice. The following applies: 1 mg/kg/day oral, 14 days, HBV-infected mice.
The test system of series [6] is PXB cells. Kind of series: Cytotoxicity assay in PXB cells. It counts as cell-based. As to conditions: read-out: CC50 in PXB cells; PXB cells, continuous exposure; mean ± 1 S.D.
For series [7], the system named is HBVWT^D. The series can be described thus: microbe, parasite or virus in culture. The following applies: Hepatitis B virus, HepG2.2.15, read-out: anti-HBV activity IC50. The series is classed as cell-based.
For series [8], the system named is human DNA polymerases, α, β, and γ. The following applies: ref Nakata et al., 2007; cited from earlier work.
The mark [9] stands for this setting: CC50 in PXB cells, PXB cells, continuous exposure, mean ± 1 S.D.
Setting [10] is: 1 mg/kg/day oral, average reduction by 3 days after start.

Broadly, the CC50 is the concentration at which the toxic effect on the cells reaches its halfway point. By IC50 is commonly meant the midpoint of a concentration-inhibition curve. In series [1] (setting [9]), `CC(C)(C)C(=O)OCOP(=O)(COCCn1cnc2c(N)ncnc21)OCOC(=O)C(C)(C)C` [ADV, adefovir dipivoxil] showed a CC50 of 71.5 ± 19.3 µM. The 50% inhibitory concentration (IC50) in series [2] is 0.66 ± 0.2 µM.

In turn, `CC(C)OC(=O)OCOP(=O)(CO[C@H](C)Cn1cnc2c(N)ncnc21)OCOC(=O)OC(C)C` [TDF, tenofovir disoproxil fumarate] registered a CC50 in series [1] (PXB cells) of 33.4 ± 10.9 µM. For the same molecule, the IC50 in series [2] was 0.03 ± 0.01 µM.

Turning to `C=C1[C@H](CO)[C@@H](O)C[C@@H]1n1cnc2c(=O)[nH]c(N)nc21` [ETV, entecavir], the “reduction of HBVETV^R viremia, day 14” value in series [3] (1 mg/kg/day oral) is listed as 0.5 log10 copies/mL. Besides, the “block of HBVETV^R viremia” value in series [3] is “only slightly suppressed”. The “reduction of HBVWT^Ce DNA (viremia), day 14” value in series [4] (1 mg/kg/day oral) is on record as 2.2 log10 copies/mL. In series [1] (setting [9]), this molecule registered a CC50 of 252 ± 37.5 µM. The IC50 in series [2] was 1 ± 0.4 µM. Moreover, in series [5], the “changes in serum human albumin levels” value was “no significant differences”.

`N#C[C@]1(CO)O[C@@H](n2cc(F)c3c(N)ncnc32)C[C@@H]1O` [CdFA, 4’-C-cyano-7-deaza-7-fluoro-2’-deoxyadenosine]: the “reduction of HBVETV^R viremia, day 14” value in series [3] (1 mg/kg/day oral) was determined as 1.2 log10 copies/mL. In addition, the “reduction of HBVETV^R viremia, day 3” value in series [3] (setting [10]) is reported as 0.6 log10 copies/mL. In addition, the “block of HBVETV^R viremia” value in series [3] is 1.2 logs. In series [4] (1 mg/kg/day oral), the “reduction of HBVWT^Ce DNA (viremia), day 14” value came to 0.7 log10 copies/mL. In series [4] (setting [10]), the “reduction of HBVWT^Ce DNA (viremia), day 3” value was determined as 0.5 log10 copies/mL. Moreover, the “block of HBVWT viremia” value in series [4] (once-daily peroral 1 mg/kg/day over 14 days, abstract) was found to be 0.7 logs. For the same molecule, in series [6], the CC50 stood at 55.9 ± 5.7 µM. Moreover, the figures for the IC50 in series [2] and in series [7] were 0.88 ± 0.01 µM and around 0.026 µM, respectively.

`C#C[C@]1(CO)O[C@@H](n2cnc3c(N)nc(F)nc32)C[C@@H]1O` [EFdA, 4’-ethynyl-2-fluoro-2’-deoxyadenosine]: the “inhibition of the activity of human DNA polymerases α, β, and γ” value in series [8] is listed as “little inhibition”.

Regarding `N#C[C@]1(CO)O[C@@H](n2cnc3c(N)ncnc32)C[C@@H]1O` [CdA, 4’-C-cyano-2’-deoxyadenosine], the CC50 in series [1] (setting [9]) turned out to be 5.4 ± 1.5 µM. Moreover, the IC50 in series [2] came to 0.094 ± 0.004 µM.

For `CC(C)OC(=O)[C@H](C)N[P@](=O)(CO[C@H](C)Cn1cnc2c(N)ncnc21)Oc1ccccc1` [TAF, tenofovir alafenamide], the CC50 in series [1] was 5.7 ± 1.9 µM. Further, the IC50 in series [2] was found to be 0.004 ± 0.002 µM.

For `Nc1ccn([C@@H]2CS[C@H](CO)O2)c(=O)n1` [3TC, lamivudine], in series [1] (setting [9]), the CC50 is above 100 µM. In addition, the IC50 in series [2] is 0.66 ± 0.15 µM.

In turn, `N#C[C@]1(CO)O[C@@H](n2cnc3c(=O)[nH]c(N)nc32)C[C@@H]1O` [CdG, 4’-C-cyano-2’-deoxyguanosine] yielded a CC50 in series [1] (setting [9]) of 0.37 ± 0.03 µM. Besides, the IC50 in series [2] stood at 0.0006 ± 0.0001 µM.
